ChEMBL document CHEMBL1130261, “Identification of novel farnesyl protein transferase inhibitors using three-dimensional database searching methods” (J Med Chem, 1997)

How the values were obtained:
Type in all cases: protein-complex assay
[1] = target: T1, Protein farnesyltransferase (Homo sapiens, UniProt P49354+P49356); experiment: Inhibitory activity against recombinant human farnesyltransferase
[2] = target: T1, Protein farnesyltransferase; experiment: Inhibitory activity against farnesyltransferase (FPT) (20 ug/mL)
Outline: (§1)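 Primary scintillation proximity assay (SPA) following the kit protocol, with a biotinylated substrate peptide bearing the K-Ras carboxy-terminal sequence.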

[3] = target: Geranylgeranyl transferase type I (Homo sapiens, UniProt P49354+P53609); experiment: Inhibitory activity against Geranylgeranyl transferase type I
[4] = target: Protein farnesyl/geranylgeranyl transferase (Homo sapiens) (UniProt P49354+P49356+P53609); experiment: Selectivity was expressed as the ratio of the Geranylgeranyl transferase type I to FPT inhibitory activities (IC50)
[5] = target: T1, Protein farnesyltransferase; experiment: Inhibition of Farnesyltransferase (FPT) in FPT Ras/TCA assay
Outline: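 Secondary FPT assay measuring transfer of [³H]farnesyl from [³H]farnesyl pyrophosphate to His₆-H-Ras-CVLS. Labelled protein was collected by TCA precipitation. IC50 values were obtained from this Ras/TCA format.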

[6] = target: T1, Protein farnesyltransferase; experiment: Inhibition of farnesyltransferase (FTP) at 20 ug/mL; outline: as §1
[7] = target: T1, Protein farnesyltransferase; experiment: Inhibition of Farnesyltransferase

Row | IC50 [1] | inhibition [2] | Compound | other results
1 | 266 µM | 14% | Cc1cccc2c1[C@@H](O)[C@@H](Cn1ccnc1)S2 | –
2 | 1.4 µM | 83% | Clc1ccc(COC2c3c(Cl)cc(Cl)cc3SC2Cn2ccnc2)cc1 (stereo not given) | IC50 [3]: 18.8 µM; Selectivity ratio [4]: 13.4
3 | 1.1 µM | 94% | Clc1sccc1CO[C@@H]1c2ccccc2S[C@@H]1Cn1ccnc1 | IC50 [3]: 46.8 µM; Selectivity ratio [4]: 42.5
4 | 724 µM | – | CN1CCC(C2c3ccccc3CCc3cccnc32)CC1 (stereo not given) | –
5 | 0.7 µM | 96% | Fc1ccc2c(c1)[C@@H](OCc1ccc(Cl)c(Cl)c1)[C@@H](Cn1ccnc1)S2 | IC50 [3]: 9.8 µM; Selectivity ratio [4]: 14
6 | – | 42% | O[C@@H]1c2ccc(C(F)(F)F)cc2S[C@@H]1Cn1ccnc1 | –
7 | 4.4 µM | 92% | Fc1cccc(Cl)c1CO[C@@H]1c2ccc(Cl)cc2S[C@@H]1Cn1ccnc1 | –
8 | 0.6 µM | – | O=C(Cc1cccnc1)N1CCC(=C2c3ccc(Cl)cc3CCc3cccnc32)CC1 | –
9 | 0.8 µM | – | O=C(Cc1ccccc1)N1CCC(=C2c3ccc(Cl)cc3CCc3cccnc32)CC1 | –
10 | – | 58% | OC1c2ccc(Cl)cc2SC1Cn1ccnc1 (stereo not given) | –
11 | 2.3 µM | 96% | Clc1ccc2c(c1)S[C@H](Cn1ccnc1)[C@@H]2OCc1ccsc1Cl | –
12 | – | 86% | CC(=O)N1CCN(c2nc(CO[C@@H]3c4cc(C(C)(C)C)ccc4S[C@@H]3Cn3ccnc3)ns2)CC1 | IC50 [3]: > 39 µM
13 | 2.7 µM | 90% | Fc1ccc2c(c1)[C@@H](OCc1c(Cl)cccc1Cl)[C@@H](Cn1ccnc1)S2 | –
14 | 0.2 µM | 99% | Clc1ccc(COC2c3cc(Cl)ccc3SC2Cn2ccnc2)c(Cl)c1 (stereo not given) | IC50 [3]: 0.7 µM; Selectivity ratio [4]: 3.5
15 | 10.7 µM | 90% | Clc1ccc2c(c1)S[C@H](Cn1ccnc1)[C@@H]2OCc1cscn1 | –
16 | 3.2 µM | 80% | Clc1ccc2c(c1)S[C@H](Cn1ccnc1)[C@@H]2OCc1c(Cl)ccc2c1OCO2 | –
17 | 1.2 µM | 95% | Clc1ccc2c(c1)S[C@H](Cn1ccnc1)[C@@H]2OCc1ccc(Cl)c(Cl)c1 | IC50 [3]: 12.9 µM; Selectivity ratio [4]: 10.8
18 | 1.8 µM | – | C=C1CC2C3C=C(Cl)C4=CC(=O)C(Br)CC4(C)C3CCC2(C)[C@@]1(O)C(C)=O (stereo not given in full) | –
19 | > 70 µM | – | O[C@H]1c2cc3c(cc2S[C@H]1Cn1ccnc1)CCCC3 | –
20 | 45.9 µM | 60% | O=S1(=O)c2cc(Cl)ccc2C(OCc2ccc(Cl)cc2Cl)C1Cn1ccnc1 (stereo not given) | –
21 | 0.2 µM | 90% | Clc1sccc1CO[C@@H]1c2c(ccc3c2CCCC3)S[C@@H]1Cn1ccnc1 | IC50 [3]: 16.8 µM; Selectivity ratio [4]: 84
22 | 1 µM | – | CC(C)C(CP(=O)(O)C(Cc1ccccc1)NC(=O)OCc1ccccc1)C(=O)N[C@H](Cc1c[nH]c2ccccc12)C(=O)N[C@H](C)C(=O)O (stereo not given in full) | –
23 | 8.5 µM | 88% | C=CCO[C@@H]1c2ccc(Cl)cc2S[C@@H]1Cn1ccnc1 | –

Row | IC50 [1] | inhibition [2] | Compound | other results
24 | 0.7 µM | 91% | Fc1ccc2c(c1)[C@@H](OCc1ccc(Cl)cc1Cl)[C@@H](Cn1ccnc1)S2 | IC50 [3]: 18.3 µM; Selectivity ratio [4]: 26.1
25 | 2.5 µM | 90% | Cc1onc(-c2ccccc2)c1CO[C@@H]1c2ccc(Cl)cc2S[C@@H]1Cn1ccnc1 | –
26 | 2.5 µM | 69% | Clc1ccc2c(c1)S[C@H](Cn1ccnc1)[C@@H]2OCc1cnc2cc3c(cc2c1Cl)OCO3 | IC50 [5]: 3.1 µM; IC50 [3]: 1.4 µM; Selectivity ratio [4]: 0.6
27 | 5.3 µM | 85% | Clc1ccc2c(c1)C(OCc1c(Cl)cccc1Cl)C(Cn1ccnc1)S2 (stereo not given) | –
28 | – | 30% | OCc1nccn1C[C@H]1Sc2cc(Cl)ccc2[C@H]1OCc1ccsc1Cl | –
29 | 1.6 µM | 86% | Clc1cc(Cl)c2c(c1)[C@@H](OCc1ccsc1Cl)[C@@H](Cn1ccnc1)S2 | IC50 [3]: 16.2 µM; Selectivity ratio [4]: 10.1
30 | 10.8 µM | 61% | Clc1sccc1CO[C@@H]1c2cc3c(cc2S[C@@H]1Cn1ccnc1)CCCC3 | –
31 | 2.3 µM | – | O=C(Cc1ccncc1)N1CCC(=C2c3ccccc3CSc3ccccc32)CC1 | –
32 | 6 µM | 92% | Clc1cccc2c1S[C@H](Cn1ccnc1)[C@@H]2OCc1ccsc1Cl | –
33 | 2.5 µM | 92% | Clc1ccc2c(c1)C(OCc1ccsc1Cl)C(Cn1ccnc1)S2 (stereo not given) | –
34 | 10.7 µM | 75% | FC(F)(F)c1ccc2c(c1)S[C@H](Cn1ccnc1)[C@@H]2OCc1ccsc1Cl | –
35 | 5.4 µM | 75% | Clc1ccc(COC2c3ccc(Cl)cc3SC2Cn2ccnc2)c(Cl)c1 (stereo not given) | –
36 | 13.6 µM | 91% | Fc1ccc2c(c1)S[C@H](Cn1ccnc1)[C@@H]2OCc1ccsc1 | –
37 | 1.3 µM | – | Clc1ccc2c(c1)S[C@H](Cn1ccnc1)[C@@H]2OCc1cccnc1Cl | IC50 [3]: 3.3 µM; Selectivity ratio [4]: 2.5; inhibition [6]: 95%
38 | 0.87 µM | – | O=C(Nc1ccncc1)N1CCC(=C2c3ccc(Cl)cc3CCc3cccnc32)CC1 | –
39 | – | 23% | O[C@@H]1c2cc(F)ccc2S[C@@H]1Cn1ccnc1 | –
40 | – | 38% | O[C@@H]1c2ccc(F)cc2S[C@@H]1Cn1ccnc1 | –
41 | – | 44% | O[C@@H]1c2cccc(Cl)c2S[C@@H]1Cn1ccnc1 | –
42 | 1.3 µM | 89% | Clc1cccc2c1[C@@H](OCc1ccsc1Cl)[C@@H](Cn1ccnc1)S2 | IC50 [3]: 36.5 µM; Selectivity ratio [4]: 28.1
43 | 1.8 µM | 95% | Fc1ccc2c(c1)[C@@H](OCc1ccsc1Cl)[C@@H](Cn1ccnc1)S2 | IC50 [3]: 34.1 µM; Selectivity ratio [4]: 18.9
44 | > 75 µM | – | OC1c2cc(Cl)ccc2SC1Cn1ccnc1 (stereo not given) | –
45 | 2 µM | 68% | Clc1ccc2c(c1)S[C@H](Cn1ccnc1)[C@@H]2OCc1c(Cl)sc2ccccc12 | IC50 [3]: 38 µM; Selectivity ratio [4]: 19
46 | – | 44% | O[C@@H]1c2cc(Br)ccc2S[C@@H]1Cn1ccnc1 | –

Row | IC50 [1] | inhibition [2] | Compound | other results
47 | 0.7 µM | – | COC(=O)[C@@H](Cc1ccccc1)NC(=O)[C@@H](Cc1c[nH]c2ccccc12)NC(=O)[C@H](Cc1ccccc1)CP(=O)(O)O | –
48 | 2 µM | – | O=C(Cc1ccccn1)N1CCC(=C2c3ccc(Cl)cc3CCc3cccnc32)CC1 | –
49 | 9.2 µM | – | O=C(Nc1ccncc1)C1CCN(C2c3ccc(Cl)cc3CCc3cccnc32)CC1 (stereo not given) | –
50 | 1.1 µM | 88% | Clc1sccc1CO[C@@H]1c2cc(Br)ccc2S[C@@H]1Cn1ccnc1 | IC50 [3]: 14.2 µM; Selectivity ratio [4]: 12.9
51 | 2 µM | 88% | Clc1ccc2c(c1)S[C@H](Cn1ccnc1)[C@@H]2OCc1ccc(Cl)s1 | IC50 [3]: 5 µM; Selectivity ratio [4]: 2.5
52 | 20.8 µM | 79% | [O-][S+]1c2cc(Cl)ccc2[C@@H](OCc2ccsc2Cl)[C@H]1Cn1ccnc1 (stereo not given in full) | –
53 | 16 µM | 95% | Clc1ccc2c(c1)S[C@H](Cn1ccnc1)[C@@H]2OCc1ccsc1 | –
54 | 0.95 µM | – | O=C(Nc1ccccn1)N1CCN(C2c3ccc(Cl)cc3CCc3cccnc32)CC1 (stereo not given) | –
55 | 12.3 µM | 60% | Clc1ccc(COC2c3c(Cl)cc(Cl)cc3SC2Cn2ccnc2)c(Cl)c1 (stereo not given) | –
56 | 9.8 µM | – | CC(C)(C)CC(=O)N1CCC(=C2c3ccc(Cl)cc3CCc3cccnc32)CC1 | –
57 | 1.3 µM | 95% | Clc1ccc(COC2c3c(Cl)cccc3SC2Cn2ccnc2)cc1 (stereo not given) | IC50 [7]: 16 µM
58 | – | 89% | Clc1ccc2c(c1)S[C@H](Cn1ccnc1)[C@@H]2OCc1cc(Cl)sc1Cl | –
59 | 1.5 µM | 76% | Clc1sccc1CO[C@@H]1c2ccc3ccccc3c2S[C@@H]1Cn1ccnc1 | IC50 [3]: 15 µM; Selectivity ratio [4]: 10
60 | 1830 µM | – | [O-][n+]1ccc(CN2CCC(=C3c4ccccc4CCc4cccnc43)CC2)cc1 | –
61 | 1.14 µM | – | O=C(Cc1ccncc1)N1CCC(=C2c3ccccc3CCc3ccccc32)CC1 | –
62 | – | 2% | Clc1ccc2c(c1)S[C@H](CN1CCOCC1)[C@@H]2OCc1ccsc1Cl | –
63 | 2.3 µM | 94% | Fc1ccc2c(c1)[C@@H](OCc1c(F)cccc1Cl)[C@@H](Cn1ccnc1)S2 | –
64 | 5 µM | – | NC1CCC(C(=O)N2CCC(=C3c4ccc(Cl)cc4CCc4cccnc43)CC2)CC1 (stereo not given) | –
65 | 2.1 µM | – | O=C(Cc1ccncc1)N1CCC(=C2c3ccc(Cl)cc3CCc3ccc[n+]([O-])c32)CC1 | –
66 | 1.4 µM | 93% | Clc1cc2c(cc1Cl)C(OCc1ccsc1Cl)C(Cn1ccnc1)S2 (stereo not given) | IC50 [3]: 2.9 µM; Selectivity ratio [4]: 2.1
67 | 5.3 µM | – | O=C(O)c1ccc(C(=O)N2CCC(=C3c4ccc(Cl)cc4CCc4cccnc43)CC2)cc1 | –

Row | Compound | IC50 [1] | inhibition [2] | other results
68 | O=C(Nc1cccnc1)N1CCN(C2c3ccc(Cl)cc3CCc3cccnc32)CC1 (stereo not given) | 1.3 µM | – | –
69 | O=C(Cc1ccccc1)N1CCN(C2c3ccc(Cl)cc3CCc3cccnc32)CC1 (stereo not given) | 2.7 µM | – | –
70 | O=C(Cc1cccnc1)N1CCN(C(c2ccc(Cl)cc2)c2ccccn2)CC1 (stereo not given) | 38.3 µM | – | –
